Assay outcomes as filed in PubChem.
Shown are actives, neighbours in structure and some others; about 4.2% of the full set was active somewhere.
TMEM16A act – TMEM16A chloride channel activators or potentiators, primary screen, cell-based, HTS; actives 0.3% (n = 340,000); Anoctamin-1 (Mus musculus), Q8BHY3; HEK293 TMEM16A/YFP-H148Q/I152L, iodide quench fluorescence; hits give low values; B-score at 10 µM;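 active means fluorescence-ratio B-score plate-corrected deviation score at least 3 library SD below zero, with starting fluorescence score within 5 deviations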;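 further: channel opened by trigger with iodide after compound preincubation; score built on the fluorescence ratio of max minus min over baseline; more negative score means more quench and so TMEM16A activation or potentiation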
Target sequence (Q8BHY3 whole entry, looked up): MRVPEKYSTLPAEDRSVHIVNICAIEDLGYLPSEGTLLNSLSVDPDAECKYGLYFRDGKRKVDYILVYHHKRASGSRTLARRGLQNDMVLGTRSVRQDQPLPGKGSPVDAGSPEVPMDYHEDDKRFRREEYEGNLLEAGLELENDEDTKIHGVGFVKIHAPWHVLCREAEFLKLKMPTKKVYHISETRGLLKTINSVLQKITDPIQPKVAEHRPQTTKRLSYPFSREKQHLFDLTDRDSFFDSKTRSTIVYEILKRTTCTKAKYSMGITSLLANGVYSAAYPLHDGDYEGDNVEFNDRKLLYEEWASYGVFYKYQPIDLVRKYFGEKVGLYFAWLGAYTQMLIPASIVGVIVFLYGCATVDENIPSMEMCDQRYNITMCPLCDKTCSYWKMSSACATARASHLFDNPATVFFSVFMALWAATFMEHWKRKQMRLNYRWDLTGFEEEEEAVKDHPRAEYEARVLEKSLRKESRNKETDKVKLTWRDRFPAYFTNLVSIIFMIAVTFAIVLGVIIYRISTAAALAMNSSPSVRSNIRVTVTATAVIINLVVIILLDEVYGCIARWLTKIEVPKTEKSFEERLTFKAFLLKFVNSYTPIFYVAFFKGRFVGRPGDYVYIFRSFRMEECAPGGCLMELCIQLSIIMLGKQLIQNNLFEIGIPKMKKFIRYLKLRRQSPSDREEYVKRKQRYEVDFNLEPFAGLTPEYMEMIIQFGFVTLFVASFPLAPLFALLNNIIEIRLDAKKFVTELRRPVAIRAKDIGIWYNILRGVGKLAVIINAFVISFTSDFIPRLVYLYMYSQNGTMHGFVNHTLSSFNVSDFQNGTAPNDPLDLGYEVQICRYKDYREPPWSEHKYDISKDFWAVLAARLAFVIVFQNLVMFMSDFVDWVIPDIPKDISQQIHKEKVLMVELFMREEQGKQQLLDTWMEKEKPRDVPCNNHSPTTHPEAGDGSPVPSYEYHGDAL
Lipid droplet – inhibitors of hepatocyte lipid droplet formation, primary screen, imaging, high-throughput imaging, BODIPY stain | inhibition, % at 6.5 µM | actives 0.4% (n = 240,000) | AML12 mouse hepatocytes, oleate lipid droplets | AID 1656, 2009;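 active means lipid droplet intensity inhibited by at least 50%, with more than 500 cells counted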
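Test system: AML12 hepatocytes (mouse); reagent: oleate loading, 100 µM; dosing: one dose, 6.5 µM compound; incubation: overnight exposure; signal: fluorescence imaging, 20x objective, two fields per well; read-out basis: % inhibition of corrected integrated BODIPY droplet signal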
CHOP inhibitor – inhibitors of CHOP promoter induction, primary screen, cell-based, unfolded protein response, luciferase reporter | CHO-K1 CHOP-promoter luciferase, tunicamycin-induced, 15-18 h | inhibition, % at 10 µM | actives 3.8% (n = 220,000) | AID 2732, 2010;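 active means compounds that reduced the stress-induced luciferase reporter signal by more than about 70% of percent inhibition, limit read from the data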;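 further: 0% = tunicamycin plus vehicle and 100% = wells without tunicamycin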
XBP1 UPR activ – activators of adaptive XBP1 UPR arm, primary screen, cell-based, CHO-XBP1 luciferase reporter, luminescence, uHTS; IRE1-XBP1 UPR activation; percent of tunicamycin response, DMSO as zero; actives 0.33% (n = 330,000); activation, % at 20 µM;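 active means versus positive control, 20 µM dose yields 30% or more activation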;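 further: 100% = tunicamycin at 10 µg/mL and 0% = DMSO only wells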
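assay system = CHO-XBP1 luciferase reporter cells | amount = 1000 cells/well | buffer or medium = F12 plus 10% FBS | compound dosing = single point, 20 µM final compound, 1% DMSO | incubation = 16-18 h cell attachment at 37 °C, then 6 h compound exposure | detection = Steady-Glo luminescence read | controls = tunicamycin 10 µg/mL and vehicle-only wells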
TMEM16A inh – TMEM16A chloride channel inhibitors, primary screen, cell-based, HTS. actives 1.2% (n = 310,000). normalized B-score (activity score, 25-100; higher = stronger inhibition) at 10 µM. HEK293 TMEM16A/YFP iodide influx fluorescence, ionomycin. AID 588511, 2011;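 active means ratio plate-corrected score three or more library SD toward inhibition, starting fluorescence score within five deviations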;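 further: score derived from kinetic fluorescence span divided by baseline fluorescence per well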
UPR CHOP act – activators of apoptotic CHOP UPR arm, primary screen, cell-based, CHO-CHOP luciferase reporter, luminescence, uHTS; actives 0.34% (n = 330,000); UPR activation; percent of tunicamycin response over DMSO baseline; AID 449763, 2010; activation, % at 10 µM;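 active means at 10 µM dose, activation of 40% or more, normalized to positive control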;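 further: 100% = tunicamycin at 10 µg/mL and 0% = DMSO alone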
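measured by = luciferase luminescence | assay system = CHO-CHOP cells, stable luciferase reporter of PERK-eIF2a-CHOP signalling | amount = 500 reporter cells seeded per well | timing = 6 h compound exposure at 37 °C after overnight seeding | controls = positive tunicamycin 10 µg/mL, negative DMSO alone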
Active calls of the source: *; i = inactive; . = no result given.

SMILES | TMEM16A act | Lipid droplet | CHOP inhibitor | XBP1 UPR activ | TMEM16A inh | UPR CHOP act
C=CCn1c(N)cc(=O)nc1SC(C)C(=O)Nc1ccc(C(=O)OCC)cc1 (centres undefined) | i | 1 | . | -1 | i | 0
Cc1cc(C(=O)N/N=C/c2cccc(OC(=O)c3cccc(Br)c3)c2)n[nH]1 | i | 12 | . | 2 | i | 2
CC(C)Cc1nnc(NC(=O)CCC(=O)N2CCCCC2)s1 | i | 1 | . | -5 | i | 0
Cc1ccc(S(=O)(=O)N2[C@@H](c3cccc(Cl)c3)C(C(=O)O)=CC[C@H]2c2cccc(C)c2)cc1 | i | . | . | 3 | 25* | -1
N#Cc1c(C(F)(F)F)cc(-c2ccccc2)nc1SCC(=O)Nc1sc2c(c1C#N)CCC2 | i | . | 74* | 2 | i | 7
COc1cccc(NC2=C(Cl)C(=O)OC2OC(=O)c2ccco2)c1 (centres undefined) | i | 21 | 8 | -2 | i | 1
NC(=O)c1ccccc1NC(=O)c1ccccc1Cl | i | -1 | -18 | 0 | i | 1
O=C(Nc1cc(S(=O)(=O)N2CCOCC2)ccc1O)c1ccc(NS(=O)(=O)c2ccc(Cl)s2)cc1 | i | -61 | -31 | -2 | i | 1
Cc1ccc(C(=O)c2cccc(N)c2)cc1C | i | 2 | 79* | -6 | i | -7
COc1cc(O)c(C(=O)O)c(CCc2ccccc2)c1 | . | . | . | 1 | . | 2
CCNC(=O)NC(=O)C(C)OC(=O)c1ccc(SC)cc1OC (centres undefined) | i | 0 | 0 | -6 | i | -1
O=C(c1ccc(Cl)c(S(=O)(=O)N2CCOCC2)c1)N1CCN(c2ccccc2)CC1 | i | 16 | . | 3 | i | 2
Cc1ccc(S(=O)(=O)N2[C@@H](c3cccc(Cl)c3)C(C(=O)O)=CC[C@H]2c2cccc(Cl)c2)cc1 | i | . | . | 5 | 100* | -2
O=C(O)CCCN1C(=O)/C(=C/c2cn(-c3ccccc3)nc2-c2cccs2)SC1=S | i | -4 | 85* | . | . | .
Cc1cnc(NC(=O)c2c(O)c3cccc4c3n(c2=O)CCC4)s1 | . | . | 76* | . | . | .
Cc1cc(C)c(C)c(S(=O)(=O)NC2CCN(Cc3ccccc3)CC2)c1C | i | -17 | 79* | -1 | i | -2
CCCC1(c2ccccc2)NC(=O)N(CC(=O)Nc2sc(-c3ccccc3)cc2C(=O)OCC)C1=O (centres undefined) | i | 15 | 85* | 4 | i | 1
Cc1ccc(NC(=O)/C=C/c2ccco2)cc1S(=O)(=O)N1CCCCCC1 | i | . | . | 0 | 25* | -2
N#CC(C#N)=NNc1ccc(S(=O)(=O)N2CCCCC2)cc1 | i | 22 | 17 | -2 | 100* | 0
COc1ccccc1N(CC(=O)NC1CCCCC1)S(=O)(=O)c1ccccc1 | i | -18 | . | -2 | i | 0
NC(=O)CSc1nnc(NC(=O)c2cccc(S(=O)(=O)N3CCCCC3)c2)s1 | i | 4 | 23 | -2 | i | -2
Cc1ccc(NC2=C/C(=N/S(=O)(=O)c3cccs3)c3ccccc3C2=O)cc1C | i | 4 | -71 | . | i | .
COc1cc2c(cc1CNC[C@H]1O[C@@H](n3cnc4c(N)ncnc43)[C@H](O)[C@@H]1O)OCO2 | i | . | . | 4 | . | -1
Cc1ccsc1-c1nc(-c2ccccc2)c(-c2ccccc2)[nH]1 | i | . | 82* | 1 | i | 2
Cc1cccc(C(=O)NC2CCN(S(=O)(=O)c3ccccc3)CC2)c1 | i | 10 | -9 | 0 | i | -1
SMILES | TMEM16A act | Lipid droplet | CHOP inhibitor | XBP1 UPR activ | TMEM16A inh | UPR CHOP act
COc1ccc([C@@H]2CC(=O)c3c(O)cc(O)cc3O2)cc1O | i | . | . | -1 | i | 4
O=c1c(Cc2ccc(F)cc2)c(O)ccn1Cc1ccc(Cl)cc1Cl | i | 2 | 83* | -3 | i | 0
O=C(Nc1cccnc1)c1ccc(Oc2ccccc2)cc1 | i | -17 | 4 | 5 | 25* | 4
O=C(NC1CCCCC1)C(c1ccncc1)N(C(=O)c1csnn1)c1ccccc1 (centres undefined) | i | 4 | . | -1 | i | -3
CC1CCC(C(C)C)C(OC(=O)C[n+]2cc(-c3ccc(Cl)cc3)n3c2CCC3)C1 (centres undefined) | i | 15 | -3 | 2 | i | 0
CCCC(NC(=S)NCC1CCCO1)C12CC3CC(CC(C3)C1)C2 (centres undefined) | i | -2 | 83* | 3 | i | 12
CS(=O)(=O)c1ccc(NC(=O)C2CC(=O)N(c3ccc4c(c3)OCCO4)C2)cc1 (centres undefined) | i | . | . | 0 | i | 1
Cc1cccc(N(CC(=O)NCCc2ccccc2)C(=O)CCC(=O)Nc2ccccn2)c1C | i | -7 | . | 0 | i | -1
O=C(CCN1C(=O)/C(=C/c2ccccc2Cl)SC1=S)NC1CCCC1 | i | 1 | . | -5 | i | 0
CC(=O)Nc1ccc(Cl)c(-c2nc3ncccc3o2)c1 | i | . | . | -7 | i | -1
N#CC(C#N)=C1C=CC=CN1/C(=C\c1ccco1)C(=O)c1ccccc1 | i | 1 | 110* | . | i | .
CC1CCc2cc(F)ccc2N1C(=O)c1cnc2sccn2c1=O (centres undefined) | i | -4 | 79* | -2 | i | 0
COc1ccc(-c2sc(Nc3ccccc3)n[n+]2-c2ccc(F)cc2)cc1Br | i | 0 | . | -2 | i | 0
O=C(COC(=O)C1CC2C=CC1C2)Nc1ccc2c(c1)OC(F)(F)O2 (centres undefined) | i | 7 | 91* | 1 | i | 4
Cc1cc(C)c(CSc2ncc(-c3ccc([N+](=O)[O-])cc3)[nH]2)c(C)c1 | i | . | 75* | -4 | i | 0
CS(=O)(=O)N(CC(=O)Nc1ccccc1Sc1ccccc1)c1cccc(Br)c1 | i | -12 | 77* | -5 | i | 0
CC1CCCCC1NC(=O)c1ccc(-n2cncn2)cc1 (centres undefined) | i | . | . | 0 | . | 1
CC(C)[C@H]1COCCS(=O)(=O)N1Cc1cccc(Cl)c1 | i | . | . | -1 | i | 1
Cc1ccc(-c2cc(C(=O)O)c3cc(Br)ccc3n2)o1 | i | -4 | 16 | -1 | i | 1
O=C(COC(=O)C12CC3CC(CC(C3)C1)C2)NCCc1ccccc1 | i | -1 | 77* | -3 | i | 1
Cc1c([N+](=O)[O-])cc(C(=O)Nc2ccc(Cc3ccncc3)cc2)cc1[N+](=O)[O-] | i | 22 | 77* | -2 | i | -1
